Reference: ChEMBL document CHEMBL4130628, “Identification and Pharmacological Profile of an Indane Based Series of Ghrelin Receptor Full Agonists” (J Med Chem, 2018)
Values after ≈ are worked out from the molar mass of the structure shown. Active and inactive are the calls of the source. The calls are words filed in the database; no cut-off is given here.

Columns and labels:
Hepatocyte [1] = assay: Stability in rat hepatocytes assessed as formation of aldehyde adducts by LC-MS/MS method; format: ADME, cell-based
[2] = 1-octanol/aqueous buffer distribution coefficient, log D of compound at pH 7.4; format: physicochemical; conditions: 1-octanol/aqueous buffer, read-out: logD
[3] = target: T1, Growth hormone secretagogue receptor type 1 (Homo sapiens, UniProt Q92847); assay: Displacement of human [125I]-ghrelin from GHS-R1a (unknown origin) expressed in HEK293 cell membranes after 1 hr by radioligand binding assay; conditions: read-out: IC50
T1 sequence (Q92847 whole entry): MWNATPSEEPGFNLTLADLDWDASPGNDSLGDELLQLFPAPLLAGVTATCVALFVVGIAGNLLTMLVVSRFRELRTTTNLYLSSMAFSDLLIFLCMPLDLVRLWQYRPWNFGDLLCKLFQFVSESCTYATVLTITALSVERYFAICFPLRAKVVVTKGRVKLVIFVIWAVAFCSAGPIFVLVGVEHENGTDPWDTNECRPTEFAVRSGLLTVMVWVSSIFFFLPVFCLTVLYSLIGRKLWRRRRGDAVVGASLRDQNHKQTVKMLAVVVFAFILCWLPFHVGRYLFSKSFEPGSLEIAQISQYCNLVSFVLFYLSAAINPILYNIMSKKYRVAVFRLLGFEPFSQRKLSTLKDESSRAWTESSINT

[4] = target: T1, Growth hormone secretagogue receptor type 1; assay: Agonist activity at human GHS receptor assessed as intracellular myo-IP1 secretion after 90 mins by HTRF analysis; format: functional, cell-based; conditions: read-out: EC50
[5] = Drug metabolism in human liver microsomes assessed as 1-Methyl-N-((1S,2S)-1-((S)-morpholine-2-carboxamido)-2,3-dihydro-1H-inden-2-yl)-1H-indole-5-carboxamide formation by LC-MS/MS method; format: ADME, microsome
[6] = Drug metabolism in rat hepatocytes assessed as 1-Methyl-N-((1S,2S)-1-((S)-morpholine-2-carboxamido)-2,3-dihydro-1H-inden-2-yl)-1H-indole-5-carboxamide formation by LC-MS/MS method; format: ADME, cell-based, Hepatocyte
[7] = Stability in human liver microsomes assessed as formation of iminium ions by LC-MS/MS method; format: ADME, microsome
Hepatocyte [8] = assay: Stability in rat hepatocytes assessed as formation of iminium ions by LC-MS/MS method; format: ADME, cell-based
[9] = Stability in human liver microsomes assessed as formation of aldehyde adducts by LC-MS/MS method; format: ADME, microsome
[10] = Drug level in human liver microsomes treated with 1-Methyl-N-[(1S,2S)-1-{[(2S)-4-methylmorpholine-2-carbonyl]-amino}-2,3-dihydro-1H-inden-2-yl]-1H-indole-5-carboxamide by LC-MS/MS method; format: ADME, microsome
[11] = Drug level in rat hepatocytes treated with 1-Methyl-N-[(1S,2S)-1-{[(2S)-4-methylmorpholine-2-carbonyl]-amino}-2,3-dihydro-1H-inden-2-yl]-1H-indole-5-carboxamide by LC-MS/MS method; format: ADME, cell-based, Hepatocyte
Cytochrome P450 2D6 = Cytochrome P450 2D6 (Homo sapiens, UniProt P10635); assay: Inhibition of CYP2D6 (unknown origin); format: ADME
Chain of Cytochrome P450 2D6 (P10635 whole entry): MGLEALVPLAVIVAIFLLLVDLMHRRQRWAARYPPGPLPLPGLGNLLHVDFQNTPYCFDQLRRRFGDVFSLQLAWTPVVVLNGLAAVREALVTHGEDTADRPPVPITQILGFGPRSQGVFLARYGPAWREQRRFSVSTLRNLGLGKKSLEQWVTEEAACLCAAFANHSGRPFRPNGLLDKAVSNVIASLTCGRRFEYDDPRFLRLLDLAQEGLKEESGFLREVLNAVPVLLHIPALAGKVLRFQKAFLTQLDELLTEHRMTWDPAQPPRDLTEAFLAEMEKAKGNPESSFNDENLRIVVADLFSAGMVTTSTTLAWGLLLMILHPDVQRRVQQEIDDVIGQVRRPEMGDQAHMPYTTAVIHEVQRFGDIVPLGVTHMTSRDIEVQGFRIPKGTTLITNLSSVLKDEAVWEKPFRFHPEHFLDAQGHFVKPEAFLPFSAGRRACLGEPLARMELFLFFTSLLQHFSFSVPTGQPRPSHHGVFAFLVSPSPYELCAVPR

Mu-type opioid receptor [12] = target: T2, Mu-type opioid receptor (Homo sapiens, UniProt P35372); assay: Agonist activity at mu1-opioid receptor (unknown origin)
T2 sequence (P35372 whole entry): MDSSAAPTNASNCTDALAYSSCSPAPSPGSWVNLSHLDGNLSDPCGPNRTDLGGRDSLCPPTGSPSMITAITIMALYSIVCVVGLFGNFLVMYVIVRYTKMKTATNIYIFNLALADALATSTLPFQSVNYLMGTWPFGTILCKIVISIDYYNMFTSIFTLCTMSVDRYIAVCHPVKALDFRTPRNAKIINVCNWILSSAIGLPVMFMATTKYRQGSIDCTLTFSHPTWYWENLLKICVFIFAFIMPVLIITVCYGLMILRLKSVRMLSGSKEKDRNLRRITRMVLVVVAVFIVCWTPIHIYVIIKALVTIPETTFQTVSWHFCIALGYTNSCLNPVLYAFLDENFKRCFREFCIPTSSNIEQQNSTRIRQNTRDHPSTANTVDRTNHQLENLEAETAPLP

[13] = Intrinsic clearance in dog liver microsomes; format: ADME, Canis lupus familiaris, microsome; conditions: read-out: CLH
[14] = Clearance in Han-Wister rat at 1 mg/kg, iv bolus or 2 mg/kg, po after 24 hrs by LC-MS/MS analysis; format: ADME, organism-based; conditions: Han-Wistar, in vivo
Method in brief: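 Male Han Wistar rats (7–8 weeks, 200–300 g). IV bolus of about 1 mg/Kg via tail vein to two animals, in 5% DMSO/95% SBE-β-CD (30% w/v), pH 7.5. Oral dose of about 2 mg/Kg in the same vehicle. Jugular blood collected from pre-dose to 24 h. K2-EDTA plasma kept at -75±15 °C and analysed by LC-MS/MS.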

[15] = Apparent permeability across basolateral to apical side in human Caco2 cells at pH 7.4; format: ADME, cell-based; conditions: Caco-2, pH 7.4
Cytochrome P450 2C19 [16] = target: T3, Cytochrome P450 2C19 (Homo sapiens, UniProt P33261); assay: Drug metabolism assessed as CYP2C19 (unknown origin)-mediated hydroxylation of methyl group of indole; format: ADME
T3 sequence (P33261 whole entry): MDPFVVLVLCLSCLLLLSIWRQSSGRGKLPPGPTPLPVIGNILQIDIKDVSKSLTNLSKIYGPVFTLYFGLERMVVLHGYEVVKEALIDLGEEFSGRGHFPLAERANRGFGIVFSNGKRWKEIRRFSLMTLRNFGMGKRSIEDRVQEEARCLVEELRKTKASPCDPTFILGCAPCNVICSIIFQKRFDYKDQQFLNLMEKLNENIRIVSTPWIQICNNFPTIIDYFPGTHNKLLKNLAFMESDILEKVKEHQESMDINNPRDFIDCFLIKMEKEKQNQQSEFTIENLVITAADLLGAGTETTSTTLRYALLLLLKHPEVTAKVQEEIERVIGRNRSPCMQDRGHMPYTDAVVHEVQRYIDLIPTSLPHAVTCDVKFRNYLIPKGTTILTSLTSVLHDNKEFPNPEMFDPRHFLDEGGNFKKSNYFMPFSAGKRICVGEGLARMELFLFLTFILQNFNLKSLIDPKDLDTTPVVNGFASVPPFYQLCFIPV

Cytochrome P450 3A4 = Cytochrome P450 3A4 (Homo sapiens, UniProt P08684); assay: Inhibition of CYP3A4 (unknown origin); format: ADME
Chain of Cytochrome P450 3A4 (P08684 whole entry): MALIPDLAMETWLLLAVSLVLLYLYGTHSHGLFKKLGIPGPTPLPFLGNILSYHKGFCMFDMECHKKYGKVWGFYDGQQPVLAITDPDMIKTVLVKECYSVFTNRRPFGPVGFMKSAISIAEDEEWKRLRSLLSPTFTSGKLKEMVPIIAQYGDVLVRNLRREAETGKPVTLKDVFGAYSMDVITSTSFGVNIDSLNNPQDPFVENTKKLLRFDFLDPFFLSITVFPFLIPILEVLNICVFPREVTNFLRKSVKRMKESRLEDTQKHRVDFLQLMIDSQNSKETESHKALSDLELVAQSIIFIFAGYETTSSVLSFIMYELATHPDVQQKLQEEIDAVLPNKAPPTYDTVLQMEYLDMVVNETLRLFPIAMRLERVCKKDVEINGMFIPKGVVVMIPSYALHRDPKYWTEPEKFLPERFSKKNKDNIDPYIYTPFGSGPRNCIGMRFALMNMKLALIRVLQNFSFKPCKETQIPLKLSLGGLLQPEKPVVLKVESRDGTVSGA

[17] = Protein binding in rat plasma; format: ADME, cell-free; conditions: read-out: PPB (converted)
[18] = Protein binding in human plasma; format: ADME, cell-free; conditions: read-out: PPB (converted)
Cytochrome P450 2C9 = Cytochrome P450 2C9 (Homo sapiens, UniProt P11712); assay: Inhibition of CYP2C9 (unknown origin); format: ADME
Chain of Cytochrome P450 2C9 (P11712 whole entry): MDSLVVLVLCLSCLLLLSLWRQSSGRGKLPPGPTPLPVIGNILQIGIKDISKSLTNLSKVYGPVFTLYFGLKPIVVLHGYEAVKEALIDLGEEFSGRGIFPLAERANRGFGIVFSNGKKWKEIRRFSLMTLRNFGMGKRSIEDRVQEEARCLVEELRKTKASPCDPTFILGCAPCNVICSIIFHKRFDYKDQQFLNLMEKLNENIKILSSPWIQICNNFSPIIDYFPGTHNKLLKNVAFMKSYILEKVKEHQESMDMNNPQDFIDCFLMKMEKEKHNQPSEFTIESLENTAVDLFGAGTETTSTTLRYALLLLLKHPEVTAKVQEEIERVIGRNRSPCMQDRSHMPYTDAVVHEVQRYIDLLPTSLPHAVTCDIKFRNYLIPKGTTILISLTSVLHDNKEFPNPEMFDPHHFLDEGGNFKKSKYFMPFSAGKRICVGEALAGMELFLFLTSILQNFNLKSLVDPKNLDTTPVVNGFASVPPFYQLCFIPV

[19] = Volume of distribution in Beagle dog at 1 mg/kg, iv or 2 mg/kg, po after 24 hrs by LC-MS/MS analysis; format: ADME, organism-based, Canis lupus familiaris; conditions: in vivo
Method in brief: (§1)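 Male/female beagles (2–5 y, 12–15 kg) were fasted overnight. IV: about 1 mg/Kg as a 15-min infusion to two animals, in 5% DMSO/95% SBE-β-CD (30% w/v) adjusted to pH 7.5. PO: about 2 mg/Kg by gavage, in the same vehicle or 0.5% HPMC/0.1% Tween 80 suspension. Jugular blood was drawn 0.03–24 h (IV) or 0.17–24 h (PO). K2-EDTA plasma analysed by LC-MS/MS.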

[20] = Intrinsic clearance in rat liver microsomes; format: ADME, microsome; conditions: read-out: CLH
[21] = Apparent permeability across apical to basolateral side in human Caco2 cells at pH 7.4; format: ADME, cell-based; conditions: Caco-2, pH 7.4
[22] = Oral bioavailability in Beagle dog at 2 mg/kg after 24 hrs by LC-MS/MS analysis; format: ADME, organism-based, Canis lupus familiaris; conditions: in vivo; method in brief: as §1
Canis familiaris [23] = assay: Increase in plasma IGF1 level in Beagle dog at 8 mg/kg, po measured after 24 hrs post dose by ELIS; format: functional, organism-based; conditions: Canis lupus familiaris
Method in brief: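 Dog blood taken before dosing and at 15, 30, 45 min and 1, 2, 4, 7, 12, 24 h post dose into K2EDTA tubes. Centrifuged at 4°C; plasma frozen below -80°C until IGF-1 analysis.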

[24] = target: Voltage-gated inwardly rectifying potassium channel KCNH2 (Homo sapiens, UniProt Q12809); assay: Inhibition of human ERG expressed in CHO cells; format: cell-based
Chain of Voltage-gated inwardly rectifying potassium channel KCNH2 (Q12809 whole entry): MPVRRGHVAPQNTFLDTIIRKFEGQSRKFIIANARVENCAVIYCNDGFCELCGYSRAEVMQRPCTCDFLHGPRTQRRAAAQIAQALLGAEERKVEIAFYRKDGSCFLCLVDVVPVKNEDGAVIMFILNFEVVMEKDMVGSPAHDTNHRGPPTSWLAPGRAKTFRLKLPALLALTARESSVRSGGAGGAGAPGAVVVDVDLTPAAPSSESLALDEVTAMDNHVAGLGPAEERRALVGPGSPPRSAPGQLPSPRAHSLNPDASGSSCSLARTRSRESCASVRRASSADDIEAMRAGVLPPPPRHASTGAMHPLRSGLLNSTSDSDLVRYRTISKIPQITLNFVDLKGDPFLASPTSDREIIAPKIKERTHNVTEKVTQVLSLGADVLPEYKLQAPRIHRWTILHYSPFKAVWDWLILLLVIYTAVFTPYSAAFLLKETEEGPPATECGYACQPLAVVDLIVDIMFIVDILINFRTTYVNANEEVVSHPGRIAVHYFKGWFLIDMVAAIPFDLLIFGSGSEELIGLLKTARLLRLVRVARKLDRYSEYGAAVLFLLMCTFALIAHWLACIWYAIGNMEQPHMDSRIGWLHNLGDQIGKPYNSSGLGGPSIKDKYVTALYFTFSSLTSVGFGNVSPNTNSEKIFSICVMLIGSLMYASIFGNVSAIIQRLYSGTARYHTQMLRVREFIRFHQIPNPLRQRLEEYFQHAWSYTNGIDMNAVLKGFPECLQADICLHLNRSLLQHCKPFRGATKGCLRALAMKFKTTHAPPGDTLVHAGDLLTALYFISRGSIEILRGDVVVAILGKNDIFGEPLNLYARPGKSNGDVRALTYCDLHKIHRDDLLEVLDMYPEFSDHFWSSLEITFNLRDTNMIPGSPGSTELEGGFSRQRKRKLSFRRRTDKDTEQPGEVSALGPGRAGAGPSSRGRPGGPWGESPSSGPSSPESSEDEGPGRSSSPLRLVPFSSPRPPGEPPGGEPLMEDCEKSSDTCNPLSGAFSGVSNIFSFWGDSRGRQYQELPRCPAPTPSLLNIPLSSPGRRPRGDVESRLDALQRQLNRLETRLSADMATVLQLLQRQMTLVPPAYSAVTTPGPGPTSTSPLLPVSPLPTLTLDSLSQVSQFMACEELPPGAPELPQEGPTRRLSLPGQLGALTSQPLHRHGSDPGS
Method in brief: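 hERG currents recorded from CHO cells expressing hERG.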

Rattus norvegicus = assay: Renal clearance in Han-Wister rat at 1 mg/kg, iv bolus or 2 mg/kg, po after 24 hrs by LC-MS/MS analysis; format: ADME, organism-based; conditions: in vivo
[25] = Solubility of compound; format: physicochemical
Canis familiaris [26] = species on record: Canis familiaris; assay: Drug metabolism in Beagle dog assessed as hydroxylation of 5-methyl of indole ring by LC-MS/MS analysis; format: ADME, organism-based, Canis lupus familiaris; conditions: in vivo
Cytochrome P450 2C19 [27] = target: T3, Cytochrome P450 2C19; assay: Inhibition of CYP2C19 (unknown origin); format: ADME
[28] = Apparent intrinsic permeability across apical to basolateral side in human Caco2 cells at pH 6.5; format: ADME, cell-based; conditions: Caco-2, pH 6.5
Cytochrome P450 1A2 = target: T4, Cytochrome P450 1A2 (Homo sapiens, UniProt P05177); assay: Inhibition of CYP1A2 (unknown origin); format: ADME
T4 sequence (P05177 whole entry): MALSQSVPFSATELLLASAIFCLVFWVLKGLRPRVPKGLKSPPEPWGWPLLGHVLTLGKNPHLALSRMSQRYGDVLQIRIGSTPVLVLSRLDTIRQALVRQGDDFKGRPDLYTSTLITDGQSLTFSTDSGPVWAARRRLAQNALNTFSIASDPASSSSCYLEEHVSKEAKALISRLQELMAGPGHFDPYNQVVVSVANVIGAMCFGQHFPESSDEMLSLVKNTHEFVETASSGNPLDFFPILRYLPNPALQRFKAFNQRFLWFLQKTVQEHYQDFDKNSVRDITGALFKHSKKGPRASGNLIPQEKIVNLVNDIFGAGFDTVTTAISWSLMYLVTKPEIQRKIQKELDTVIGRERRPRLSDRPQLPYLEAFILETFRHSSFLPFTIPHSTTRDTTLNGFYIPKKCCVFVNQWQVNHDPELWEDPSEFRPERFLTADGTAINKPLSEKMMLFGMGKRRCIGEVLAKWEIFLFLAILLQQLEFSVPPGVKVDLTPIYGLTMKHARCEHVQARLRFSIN

[29] = Time dependent inhibition of CYP450 in human liver microsomes; format: ADME
[30] = Ratio of unbound drug level in brain to plasma in Beagle dog at 1 mg/kg, iv or 2 mg/kg, po after 24 hrs by LC-MS/MS analysis; format: ADME, organism-based, Canis lupus familiaris; conditions: read-out: K(p,uu,brain)
[31] = Fraction absorbed in Beagle dog at 2 mg/kg, po after 24 hrs by LC-MS/MS analysis; format: ADME, organism-based, Canis lupus familiaris; conditions: in vivo, read-out: Fabs
[32] = Protein binding in dog plasma; format: ADME, cell-free, Canis lupus familiaris; conditions: read-out: PPB (converted)
Mu-type opioid receptor [33] = target: T2, Mu-type opioid receptor; assay: Agonist activity at mu1-opioid receptor (unknown origin) by cell-based assay
[34] = Drug elimination in Beagle dog urine by LC-MS/MS analysis; format: ADME, Canis lupus familiaris; conditions: read-out: Drug excretion
[35] = Intrinsic clearance in human liver microsomes; format: ADME, microsome; conditions: read-out: CLH
[36] = Clearance in Beagle dog at 1 mg/kg, iv or 2 mg/kg, po after 24 hrs by LC-MS/MS analysis; format: ADME, organism-based, Canis lupus familiaris; conditions: in vivo; method in brief: as §1
[37] = Efflux ratio of apparent permeability across basolateral to apical over apical to basolateral side in human Caco2 cells; format: ADME, cell-based; conditions: Caco-2
Method in brief: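 Caco-2 monolayers; Papp measured in both directions at pH 7.4 (units 1E-6 cm/s). Efflux ratio taken as Papp basolateral-to-apical divided by Papp apical-to-basolateral.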

[38] = Half life in Beagle dog at 2 mg/kg, po after 24 hrs by LC-MS/MS analysis; format: ADME, organism-based, Canis lupus familiaris; conditions: in vivo; method in brief: as §1

## CN1CCO[C@H](C(=O)N[C@H]2c3ccccc3C[C@@H]2NC(=O)c2ccc3c(ccn3C)c2)C1
Hepatocyte [1]
  Stability: Unstable
[2]
  logD: 2.6
[3]
  IC50: 241 nM
[4]
  EC50: 21 nM
[5]
  Drug metabolism: Metabolite_Detected
[6]
  Drug metabolism: Metabolite_Detected
[7]
  Stability: Unstable
Hepatocyte [8]
  Stability: Unstable
[9]
  Stability: Unstable

## Cn1ccc2cc(C(=O)N[C@H]3Cc4ccccc4[C@@H]3NC(=O)[C@@H]3CNCCO3)ccc21
[2]
  logD: 1.8
[4]
  EC50: 52 nM
[10]
  Drug metabolism: Metabolite_Detected
[11]
  Drug metabolism: Metabolite_Detected

## CN(C)CCNC(=O)[C@H]1c2ccccc2C[C@@H]1NC(=O)c1cc2ccccc2[nH]1
Cytochrome P450 2D6
  IC50: > 20000 nM
Mu-type opioid receptor [12]
  IC50: 79.4 nM
[13]
  microsomal CLint: 9 µL/min/mg
[14]
  clearance: 170 mL/min/kg
[15]
  Papp B→A: 17.7 ×10⁻⁶ cm/s
Cytochrome P450 2C19 [16]
  Drug metabolism: Metabolite_Detected
Cytochrome P450 3A4
  IC50: > 20000 nM
[2]
  logD: 2.4
[17]
  fraction unbound: 0.96
[18]
  fraction unbound: 0.88
Cytochrome P450 2C9
  IC50: > 20000 nM
[19]
  Vd: 4.8 to 5.8 L/kg
[3]
  IC50: 4 nM
[4]
  EC50: 2 nM
[20]
  microsomal CLint: 48 µL/min/mg
[21]
  Papp A→B: 0.6 ×10⁻⁶ cm/s
[22]
  bioavailability: 9 to 13%
Canis familiaris [23]
  Activity: Active
[24]
  IC50: 31600 nM
Rattus norvegicus
  CL: > 5%
[25]
  solubility: 100 µM (≈ 39 µg/mL)
Canis familiaris [26]
  Drug metabolism: Metabolite_Detected
Cytochrome P450 2C19 [27]
  IC50: > 20000 nM
[28]
  Papp A→B: < 2.4 ×10⁻⁶ cm/s
Cytochrome P450 1A2
  IC50: > 20000 nM
[29]
  TDI: Not Active
[30]
  Kp uu at 24 h: < 0.02
[31]
  Fa at 24 h: 20%
[32]
  fraction unbound: 0.92
Mu-type opioid receptor [33]
  IC50: 234 nM
[34]
  dose excreted: 2%
[35]
  microsomal CLint: 4 to 9 µL/min/mg
[36]
  clearance: 18.8 to 26 mL/min/kg
[37]
  efflux ratio: 67.2
[38]
  half-life: 13.2 to 16.6 h
